The source made the active and inactive calls. The rule behind the calls is not given here.
Columns and labels:
Z-138 [1] = test: Antitumor activity against human Z138 cells xenografted in po dosed mouse measured for 21 days; assay type: functional, organism-based; settings: dose lower […], dose upper 200.0 mg/kg, time 21.0 day
Z-138 [2] = test: Induction of cell cycle arrest in human Z138 cells assessed as decrease in 2n cell population measured upto 1000 nM measured for 2 to 5 days by propidium iodide staining based flow cytometric analysis; assay type: functional; settings: time 2-5 day
Z-138 [3] = test: Antitumor activity against human Z138 cells xenografted in mouse assessed as reduction in tumor volume at 200 mg/kg, po qd pretreated for 21 days followed by treatment holiday for 10 days and further compound treatment for 2 weeks starting from day 32 followed by 1 week treatment holiday; assay type: functional, organism-based; settings: time 52.0 day
JVM-2 = test: Induction of apoptosis in human JVM-2 cells assessed as dead cells incubated for 6 days by annexin-V/FITC propidium iodide staining based flow cytometry analysis; assay type: functional, cell-based; settings: dose <= 5000.0 nM, time 6.0 day
HT = test: Antiproliferative activity against human HT cells assessed as cell growth inhibition incubated for 10 days; assay type: functional; settings: 240 h, time 10 day
Summary of the method: (§1)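 Outsourced panel run in 384-well plates. Cells were grown in RPMI-1640/10% FBS or a special medium at 37°C, 5% CO2. Compound was added 24 h after seeding as a 10-point, 3.16-fold series in 0.1% DMSO. Medium was refreshed and cells re-dosed at 168 h, with a time-zero plate kept. At 240 h cells were fixed, nuclei stained and imaged. gIC50 is growth midway between untreated and time zero, from a 4-parameter fit.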

[4] = target: Protein arginine N-methyltransferase 5 (Homo sapiens) (UniProt O14744); test: Inhibition of PRMT5 in p53 knockout human Z138 cells at 1 to 100000 nM incubated for 3 to 6 days; assay type: cell-based; settings: dose 1-100000 nM, time 3-6 day
SW948 = test: Antiproliferative activity against human SW948 cells assessed as cell growth inhibition incubated for 10 days; assay type: functional; settings: SW948, 240 h, time 10 day
COLO 205 = test: Antiproliferative activity against human COLO 205 cells assessed as cell growth inhibition incubated for 10 days; assay type: functional; settings: COLO 205, 240 h, time 10 day
Summary of the method: (§2)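 Cells kept in RPMI-1640 with 10% FBS, 2 mM L-alanyl-L-glutamine and 1 mM Na pyruvate (or a special medium) at 37°C, 5% CO2. Compound added 24 h after seeding, 10 concentrations in 3.16-fold dilution, 0.1% DMSO final. Medium replaced and cells re-dosed at 168 h; 240 h incubation. Nuclei fixed, dye-stained and imaged. gIC50 = growth midway between untreated and time-zero cell counts, from a 4-parameter fit.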

COR-L23 = test: Antiproliferative activity against human COR-L23 cells assessed as cell growth inhibition incubated for 10 days; assay type: functional; settings: COR-L23, 240 h, time 10 day; summary of the method: as §1
WI-38 = test: Antiproliferative activity against human WI-38 cells assessed as cell growth inhibition incubated for 10 days; assay type: functional; settings: WI-38, 240 h, time 10 day
Hs 294T = test: Antiproliferative activity against human Hs294T cells assessed as cell growth inhibition incubated for 10 days; assay type: functional; settings: 240 h, time 10 day
Summary of the method: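 Eurofins panel, 384-well. Cells kept in RPMI-1640 with 10% FBS, 2 mM L-alanyl-L-glutamine and 1 mM Na pyruvate, or in a special medium, at 37°C under 5% CO2. Compound added 24 h after seeding as 10 concentrations in 3.16-fold steps, 0.1% DMSO final. Medium replaced and compound re-dosed at 168 h. After 240 h, cells fixed and nuclei stained for imaging. gIC50 = growth midway between untreated cells and time-zero count.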

OVCAR-3 = test: Antiproliferative activity against human OVCAR-3 cells assessed as cell growth inhibition incubated for 10 days; assay type: functional; settings: OVCAR-3, 240 h, time 10 day
[5] = target: Protein arginine N-methyltransferase 5 (Homo sapiens) (UniProt O14744); test: Inhibition of PRMT5 in human Z138 cells expressing EGFP at 1 to 100000 nM incubated for 3 to 6 days; assay type: cell-based; settings: dose 1-100000 nM, time 3-6 day
[6] = Antiproliferative activity against human OE21 cells assessed as cell growth inhibition incubated for 10 days; assay type: functional; settings: OE21, 240 h, time 10 day
NCI-H441 = test: Antiproliferative activity against human NCI-H441 cells assessed as cell growth inhibition incubated for 10 days; assay type: functional; settings: NCI-H441, 240 h, time 10 day
[7] = Antiproliferative activity against human HLF cells assessed as cell growth inhibition incubated for 10 days; assay type: functional; settings: 240 h, time 10 day; summary of the method: as §1
CHL-1 = test: Antiproliferative activity against human CHL-1 cells assessed as cell growth inhibition incubated for 10 days; assay type: functional; settings: CHL-1, 240 h, time 10 day; summary of the method: as §2
MG-63 = test: Antiproliferative activity against human MG-63 cells assessed as cell growth inhibition incubated for 10 days; assay type: functional; settings: MG-63, 240 h, time 10 day
LS-1034 = test: Antiproliferative activity against human LS1034 cells assessed as cell growth inhibition incubated for 10 days; assay type: functional; settings: LS-1034, 240 h, time 10 day
[8] = Antiproliferative activity against human CML-T1 cells assessed as cell growth inhibition incubated for 10 days; assay type: functional; settings: CML-T1, 240 h, time 10 day; summary of the method: as §2
COR-L105 = test: Antiproliferative activity against human COR-L105 cells assessed as cell growth inhibition incubated for 10 days; assay type: functional; settings: COR-L105, 240 h, time 10 day; summary of the method: as §1
MHH-PREB-1 = test: Antiproliferative activity against human MHH-PREB-1 cells assessed as cell growth inhibition incubated for 10 days; assay type: functional; settings: MHH-PREB-1, 240 h, time 10 day
Ramos = test: Antiproliferative activity against human Ramos cells assessed as cell growth inhibition incubated for 10 days; assay type: functional; settings: 240 h, time 10 day
SK-N-AS = test: Antiproliferative activity against human SK-N-AS cells assessed as cell growth inhibition incubated for 10 days; assay type: functional; settings: 240 h, time 10 day
COLO-829 = test: Antiproliferative activity against human COLO-829 cells assessed as cell growth inhibition incubated for 10 days; assay type: functional; settings: COLO-829, 240 h, time 10 day; summary of the method: as §2
CAL-62 = test: Antiproliferative activity against human CAL-62 cells assessed as cell growth inhibition incubated for 10 days; assay type: functional; settings: CAL-62, 240 h, time 10 day; summary of the method: as §2
LNCaP = test: Antiproliferative activity against human LNCaP cells assessed as cell growth inhibition incubated for 10 days; assay type: functional; settings: 240 h, time 10 day
DMS-273 = test: Antiproliferative activity against human DMS-273 cells assessed as cell growth inhibition incubated for 10 days; assay type: functional; settings: DMS-273, 240 h, time 10 day; summary of the method: as §1
SU.86.86 = test: Antiproliferative activity against human SU-86-86 cells assessed as cell growth inhibition incubated for 10 days; assay type: functional; settings: SU.86.86, 240 h, time 10 day
SW900 = test: Antiproliferative activity against human SW900 cells assessed as cell growth inhibition incubated for 10 days; assay type: functional; settings: SW900, 240 h, time 10 day
A-375 = test: Antiproliferative activity against human A-375 cells assessed as cell growth inhibition incubated for 10 days; assay type: functional; settings: A-375, 240 h, time 10 day; summary of the method: as §2
C-33-A = test: Antiproliferative activity against human C-33-A cells assessed as cell growth inhibition incubated for 10 days; assay type: functional; settings: 240 h, time 10 day; summary of the method: as §2
NCI-H460 = test: Antiproliferative activity against human NCI-H460 cells assessed as cell growth inhibition incubated for 10 days; assay type: functional; settings: NCI-H460, 240 h, time 10 day
[9] = Antiproliferative activity against human BC1 cell line assessed as cell growth inhibition incubated for 10 days; assay type: functional; settings: BC1, 240 h, time 10 day; summary of the method: as §2

Sequence of Protein arginine N-methyltransferase 5 (Homo sapiens) (O14744 whole entry): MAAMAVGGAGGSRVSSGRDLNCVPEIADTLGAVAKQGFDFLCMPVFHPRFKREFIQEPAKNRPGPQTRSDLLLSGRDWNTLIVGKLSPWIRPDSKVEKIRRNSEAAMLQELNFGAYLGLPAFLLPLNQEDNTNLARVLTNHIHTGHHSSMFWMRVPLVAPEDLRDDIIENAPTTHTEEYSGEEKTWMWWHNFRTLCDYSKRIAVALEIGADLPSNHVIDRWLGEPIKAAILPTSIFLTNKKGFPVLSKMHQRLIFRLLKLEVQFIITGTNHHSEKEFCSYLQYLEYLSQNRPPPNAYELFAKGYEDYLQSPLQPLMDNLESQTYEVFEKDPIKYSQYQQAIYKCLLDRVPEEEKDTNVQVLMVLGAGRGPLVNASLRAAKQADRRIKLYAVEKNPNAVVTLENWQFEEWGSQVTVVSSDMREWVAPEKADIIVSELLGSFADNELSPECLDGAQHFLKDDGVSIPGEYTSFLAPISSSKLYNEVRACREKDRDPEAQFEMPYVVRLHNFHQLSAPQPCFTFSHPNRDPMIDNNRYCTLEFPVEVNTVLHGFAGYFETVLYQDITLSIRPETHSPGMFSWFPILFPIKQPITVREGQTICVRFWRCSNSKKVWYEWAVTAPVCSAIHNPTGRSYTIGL

CC(=O)N1CCC(Nc2cc(C(=O)NC[C@H](O)CN3CCc4ccccc4C3)ncn2)CC1 [PEMRAMETOSTAT]
Activity (Z-138 [1]): Dose-Dependent Effect
Activity (Z-138 [2]): Active
Activity (Z-138 [3]): Active
Activity (JVM-2): Dose-Dependent Effect

O=C(NC[C@H](O)CN1CCc2ccccc2C1)c1ccnc(NC2CCC2)c1
GI50 (HT): 206 nM
inhibition [4]: Active
GI50 (SW948): 120 nM
GI50 (COLO 205): 10000 nM
GI50 (COR-L23): 147 nM
GI50 (WI-38): 18.5 nM
GI50 (Hs 294T): 12.3 nM
GI50 (OVCAR-3): 51.4 nM
inhibition [5]: inactive
GI50 [6]: 146 nM
GI50 (NCI-H441): 556 nM
GI50 [7]: 87.7 nM
GI50 (CHL-1): 247 nM
GI50 (MG-63): 96 nM
GI50 (LS-1034): 172 nM
GI50 [8]: 16.1 nM
GI50 (COR-L105): 314 nM
GI50 (MHH-PREB-1): 10000 nM
GI50 (Ramos): 546 nM
GI50 (SK-N-AS): 31.9 nM
GI50 (COLO-829): 54.4 nM
GI50 (CAL-62): 253 nM
GI50 (LNCaP): 2930 nM
GI50 (DMS-273): 298 nM
GI50 (SU.86.86): 934 nM
GI50 (SW900): 3250 nM
GI50 (A-375): 79.6 nM
GI50 (C-33-A): 228 nM
GI50 (NCI-H460): 224 nM
GI50 [9]: 69.6 nM

Reference: ChEMBL document CHEMBL5653630, “Activation of the p53-MDM4 regulatory axis defines the anti-tumour response to PRMT5 inhibition through its role in regulating cellular splicing” (Sci Rep, 2018)
